PubChem BioAssay AID588560 (The Scripps Research Institute Molecular Screening Center, 2011)
Calls of active or inactive are those of the source.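 The calls were made as follows: active = inhibition of 50% or more against any one of four protein arginine deiminase enzymes; inactive = the rest.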

Experiments:
Experiment in all cases: single-point PAD isozyme panel inhibition – biochemical, colorimetric, BAEE substrate, recombinant enzymes, selectivity assay for PAD4 inhibitor project, late-stage follow-up (AID 588560)
[1] = target: Protein-arginine deiminase type-3 (Homo sapiens) (UniProt Q9ULW8); settings: recombinant PAD1-4, BAEE citrulline colorimetric, 15 min; PAD3; at 10 µM; hits give high values
Sequence of Protein-arginine deiminase type-3 (Homo sapiens) (Q9ULW8 whole entry, looked up): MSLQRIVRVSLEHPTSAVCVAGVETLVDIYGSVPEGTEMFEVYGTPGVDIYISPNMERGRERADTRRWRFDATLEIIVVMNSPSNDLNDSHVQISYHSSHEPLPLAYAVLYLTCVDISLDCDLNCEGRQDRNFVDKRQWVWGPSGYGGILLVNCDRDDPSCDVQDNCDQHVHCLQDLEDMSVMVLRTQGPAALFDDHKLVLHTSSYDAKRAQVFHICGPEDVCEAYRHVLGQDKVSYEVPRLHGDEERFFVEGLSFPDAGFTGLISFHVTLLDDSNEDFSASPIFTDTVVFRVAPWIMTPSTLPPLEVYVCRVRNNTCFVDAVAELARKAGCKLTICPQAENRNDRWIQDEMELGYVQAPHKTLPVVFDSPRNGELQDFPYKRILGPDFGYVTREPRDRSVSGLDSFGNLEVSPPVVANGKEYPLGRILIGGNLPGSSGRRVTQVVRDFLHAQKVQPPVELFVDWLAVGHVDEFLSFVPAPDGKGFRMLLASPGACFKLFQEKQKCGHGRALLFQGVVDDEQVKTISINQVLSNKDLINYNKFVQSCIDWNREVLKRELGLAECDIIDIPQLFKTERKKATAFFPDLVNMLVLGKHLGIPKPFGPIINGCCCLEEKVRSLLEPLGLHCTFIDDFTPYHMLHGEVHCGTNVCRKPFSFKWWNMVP
Outline: (§1)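 assay system = recombinant PAD1, PAD2, PAD3 or PAD4 enzyme, one isozyme per assay | medium = Tris pH 7.6 buffer with CaCl2 and DTT | schedule = 15 min enzyme–compound preincubation plus 15 min substrate reaction, both 37 °C | detection = colorimetric citrulline detection with diacetyl monoxime/thiosemicarbazide, absorbance 540 nm | control set = DMSO-treated enzyme as uninhibited reference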

[2] = target: Protein-arginine deiminase type-2 (Homo sapiens) (UniProt Q9Y2J8); settings: recombinant PAD1-4, BAEE citrulline colorimetric, 15 min; PAD2; at 10 µM; hits give high values
Sequence of Protein-arginine deiminase type-2 (Homo sapiens) (Q9Y2J8 whole entry, looked up): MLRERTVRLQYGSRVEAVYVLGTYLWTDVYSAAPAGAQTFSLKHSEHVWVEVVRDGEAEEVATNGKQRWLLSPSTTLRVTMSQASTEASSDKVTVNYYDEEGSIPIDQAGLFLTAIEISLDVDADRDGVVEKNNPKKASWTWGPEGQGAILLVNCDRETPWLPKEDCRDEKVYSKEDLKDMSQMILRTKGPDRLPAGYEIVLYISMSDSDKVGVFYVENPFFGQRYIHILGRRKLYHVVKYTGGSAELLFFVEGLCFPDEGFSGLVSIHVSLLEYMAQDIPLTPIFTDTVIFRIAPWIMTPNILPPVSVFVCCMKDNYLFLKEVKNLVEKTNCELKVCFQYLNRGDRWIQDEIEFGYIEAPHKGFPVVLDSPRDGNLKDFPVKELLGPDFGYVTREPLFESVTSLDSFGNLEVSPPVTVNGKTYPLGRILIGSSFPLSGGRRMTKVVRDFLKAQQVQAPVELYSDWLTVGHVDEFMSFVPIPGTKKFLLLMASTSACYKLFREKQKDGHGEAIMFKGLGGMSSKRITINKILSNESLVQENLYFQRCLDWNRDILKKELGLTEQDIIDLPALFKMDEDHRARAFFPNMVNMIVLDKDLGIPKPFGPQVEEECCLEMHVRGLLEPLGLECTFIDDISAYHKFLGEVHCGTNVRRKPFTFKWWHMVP
Outline: as §1

[3] = target: Protein-arginine deiminase type-1 (Homo sapiens) (UniProt Q9ULC6); settings: recombinant PAD1-4, BAEE citrulline colorimetric, 15 min; PAD1; at 10 µM; hits give high values
Sequence of Protein-arginine deiminase type-1 (Homo sapiens) (Q9ULC6 whole entry, looked up): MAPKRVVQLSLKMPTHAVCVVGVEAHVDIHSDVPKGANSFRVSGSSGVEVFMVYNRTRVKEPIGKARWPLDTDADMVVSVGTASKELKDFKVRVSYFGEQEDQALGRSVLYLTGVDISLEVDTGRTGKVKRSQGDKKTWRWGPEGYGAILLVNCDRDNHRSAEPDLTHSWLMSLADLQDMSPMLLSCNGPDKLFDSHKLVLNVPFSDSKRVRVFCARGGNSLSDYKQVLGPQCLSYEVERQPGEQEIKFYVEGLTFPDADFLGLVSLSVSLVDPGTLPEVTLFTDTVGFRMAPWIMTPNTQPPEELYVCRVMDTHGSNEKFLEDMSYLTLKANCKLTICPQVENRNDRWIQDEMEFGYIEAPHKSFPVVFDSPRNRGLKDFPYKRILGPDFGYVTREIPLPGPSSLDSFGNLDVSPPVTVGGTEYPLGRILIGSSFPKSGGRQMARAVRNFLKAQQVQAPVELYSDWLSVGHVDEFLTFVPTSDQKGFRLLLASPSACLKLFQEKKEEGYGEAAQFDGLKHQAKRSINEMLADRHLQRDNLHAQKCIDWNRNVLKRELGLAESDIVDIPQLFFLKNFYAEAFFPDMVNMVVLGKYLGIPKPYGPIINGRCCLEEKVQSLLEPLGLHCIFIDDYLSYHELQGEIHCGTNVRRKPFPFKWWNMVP
Outline: as §1

[4] = target: Protein-arginine deiminase type-4 (Homo sapiens) (UniProt Q9UM07); settings: recombinant PAD1-4, BAEE citrulline colorimetric, 15 min; PAD4; at 10 µM; hits give high values
Sequence of Protein-arginine deiminase type-4 (Homo sapiens) (Q9UM07 whole entry, looked up): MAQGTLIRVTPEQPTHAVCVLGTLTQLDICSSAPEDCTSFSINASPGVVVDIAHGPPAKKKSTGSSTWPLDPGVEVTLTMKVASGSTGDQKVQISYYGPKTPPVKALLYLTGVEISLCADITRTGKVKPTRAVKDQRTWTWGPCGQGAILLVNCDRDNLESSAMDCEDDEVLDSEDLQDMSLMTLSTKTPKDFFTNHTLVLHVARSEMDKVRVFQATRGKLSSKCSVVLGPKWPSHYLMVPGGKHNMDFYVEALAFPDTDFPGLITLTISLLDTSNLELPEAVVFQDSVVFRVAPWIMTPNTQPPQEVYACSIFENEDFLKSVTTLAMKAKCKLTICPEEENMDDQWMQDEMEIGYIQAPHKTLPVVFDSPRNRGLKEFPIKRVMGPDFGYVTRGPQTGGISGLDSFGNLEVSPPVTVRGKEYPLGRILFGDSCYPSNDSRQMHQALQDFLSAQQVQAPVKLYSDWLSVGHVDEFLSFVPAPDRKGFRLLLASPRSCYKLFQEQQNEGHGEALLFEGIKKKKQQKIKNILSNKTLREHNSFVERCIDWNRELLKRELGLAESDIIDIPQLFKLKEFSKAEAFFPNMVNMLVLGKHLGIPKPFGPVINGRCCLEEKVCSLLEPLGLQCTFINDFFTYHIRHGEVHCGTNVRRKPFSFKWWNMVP
Outline: as §1

Row | SMILES | inhibition [1] | inhibition [2] | inhibition [3] | inhibition [4]
1 | COC(=O)c1cccc(-c2ccc3c(n2)C(=O)C(N)=CC3=O)n1 | 84% | 92% | 75% | –
2 | COC1=C(I)C(=O)c2nc(C#N)ccc2C1=O | 98% | 63% | 60% | 97%
3 | O=C1C(O)=C(O)C(=O)c2ncccc21 | 96% | 41% (inactive) | 39% (inactive) | 83%
4 | COC(=O)c1nc(C(=O)OC)c(N)c(-c2ccccc2Br)c1C | -30% (inactive) | -22% (inactive) | -6% (inactive) | –
5 | COc1ccc2nc(C#N)ccc2c1[N+](=O)[O-] | 16% (inactive) | 2% (inactive) | -24% (inactive) | –
6 | O=C1C(Br)=CC(=O)c2ncccc21 | 10% (inactive) | 12% (inactive) | -57% (inactive) | 10% (inactive)
7 | COC(=O)c1nnc(C(=O)OC)c(-c2ccc3cc(OC)ccc3n2)n1 | 15% (inactive) | -14% (inactive) | -21% (inactive) | –
8 | O=C(O)c1cccc(-c2ccc3ccc(Br)c(OCc4ccccc4)c3n2)n1 | -7% (inactive) | -18% (inactive) | -23% (inactive) | –
9 | COC(=O)c1nc(C(=O)OC)c(NC(C)=O)c(-c2ccccc2Br)c1C | -30% (inactive) | -19% (inactive) | -20% (inactive) | –
10 | COC(=O)c1nnc(C(=O)OC)c(-c2ccc3c([N+](=O)[O-])c(OC)ccc3n2)n1 | 18% (inactive) | 7% (inactive) | -38% (inactive) | –
11 | CCOC(=O)c1nc(C(=O)OCC)c(C(=O)OCC)c(-c2ccc(OC)c(OC)c2OCc2ccccc2)c1C | -7% (inactive) | -31% (inactive) | -15% (inactive) | –
12 | NC1=CC(=O)c2ccc(-c3ccccn3)nc2C1=O | 90% | 101% | 73% | –
13 | COC1=C(Br)C(=O)c2nc(-c3ccccn3)ccc2C1=O | 100% | 62% | 50% | 91%
14 | NC1=CC(=O)c2ccc(-c3cccc(C(=O)O)n3)nc2C1=O | 97% | 85% | 71% | 98%
15 | COC1=CC(=O)c2nc(C#N)ccc2C1=O | 99% | 88% | 68% | 97%
16 | COC(=O)c1nc(-c2ccc3c(n2)C(=O)C(Br)=CC3=O)c2[nH]c3ccccc3c2c1C | -16% (inactive) | -15% (inactive) | -24% (inactive) | –
17 | COc1ccc2ncccc2c1[N+](=O)[O-] | 19% (inactive) | 17% (inactive) | -12% (inactive) | –
18 | COC1=C(N)C(=O)c2ncccc2C1=O | 100% | 78% | 57% | 87%
19 | NC1=C(N)C(=O)c2ccccc2C1=O | 44% (inactive) | 28% (inactive) | 22% (inactive) | 43% (inactive)
20 | COC(=O)c1nnc(C(=O)OC)c(-c2ccc3ccccc3n2)n1 | 24% (inactive) | -13% (inactive) | -41% (inactive) | –
21 | COc1ccc2nc(C#N)ccc2c1 | 8% (inactive) | 35% (inactive) | -37% (inactive) | –
22 | NC1=CC(=O)c2ccc(-c3cc(C(=O)O)ccc3N)nc2C1=O | 8% (inactive) | -19% (inactive) | -13% (inactive) | 13% (inactive)
23 | COC(=O)c1nc(C(C)=O)c2[nH]c3ccccc3c2c1C | -20% (inactive) | -29% (inactive) | 5% (inactive) | –
24 | COC(=O)c1cc(-c2ccccc2)c(C(=O)OC)c(-c2ccc3ccccc3n2)n1 | 16% (inactive) | -18% (inactive) | -20% (inactive) | –
25 | COC(=O)c1cccc(-c2ccc3c(n2)C(=O)C(Br)=CC3=O)n1 | -43% (inactive) | -26% (inactive) | 0% (inactive) | –
26 | COC1=C(Br)C(=O)c2ncccc2C1=O | 7% (inactive) | 88% | 75% | –
27 | NC1=CC(=O)c2cccnc2C1=O | 100% | 89% | 70% | 99%
28 | COC(=O)c1cccc(-c2ccc3ccc(Br)c(O)c3n2)n1 | -28% (inactive) | -22% (inactive) | -5% (inactive) | –
29 | O=C1C=C(Br)C(=O)c2ncccc21 | 76% | 14% (inactive) | -17% (inactive) | 56%
